According to ChEMBL document CHEMBL4627381, “Licochalcone A Selectively Resensitizes ABCG2-Overexpressing Multidrug-Resistant Cancer Cells to Chemotherapeutic Drugs” (J Nat Prod, 2020):

Experiments:
[1] = biological target: T1, Broad substrate specificity ATP-binding cassette transporter ABCG2 (Homo sapiens, UniProt Q9UNQ0); assay: Reversal of ABCG2 (unknown origin)-mediated multidrug resistance in human H460-MX20 cells assessed as fold change in mitoxantrone IC50 at 0.5 uM after 72 hrs by MTT assay relative to mitoxantrone IC50; format: cell-based
T1 sequence (Q9UNQ0 whole entry): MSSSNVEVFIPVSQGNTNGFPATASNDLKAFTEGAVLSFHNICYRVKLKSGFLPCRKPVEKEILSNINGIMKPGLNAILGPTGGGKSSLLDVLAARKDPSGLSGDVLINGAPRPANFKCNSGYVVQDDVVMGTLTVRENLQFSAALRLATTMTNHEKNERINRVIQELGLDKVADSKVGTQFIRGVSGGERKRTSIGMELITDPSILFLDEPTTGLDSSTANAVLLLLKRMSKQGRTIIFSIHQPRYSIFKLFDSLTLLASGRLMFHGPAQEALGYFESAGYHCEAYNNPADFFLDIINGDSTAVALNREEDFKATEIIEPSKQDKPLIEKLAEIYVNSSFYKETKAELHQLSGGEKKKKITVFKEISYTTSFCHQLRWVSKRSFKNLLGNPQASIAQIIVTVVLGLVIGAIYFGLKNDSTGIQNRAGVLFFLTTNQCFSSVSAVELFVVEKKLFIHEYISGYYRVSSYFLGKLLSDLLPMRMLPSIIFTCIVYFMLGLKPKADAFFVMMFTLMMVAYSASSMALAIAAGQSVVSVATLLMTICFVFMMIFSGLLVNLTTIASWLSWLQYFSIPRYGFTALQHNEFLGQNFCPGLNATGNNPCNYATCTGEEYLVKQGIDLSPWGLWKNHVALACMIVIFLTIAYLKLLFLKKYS
Procedure, shortened: (§1)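 Cells held drug-free 7 days, seeded at 5000 per well for 24 h, then exposed 72 h to mitoxantrone or topotecan dilutions with DMSO (≤0.5%), LCA 0.5–3.0 μM, or Ko143 1.0 μM. Viability was read by MTT. IC50 came from fitted dose-response curves of three independent experiments. Fold-reversal = IC50 without modulator divided by IC50 with modulator.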

[2] = biological target: T2, ATP-dependent translocase ABCB1 (Homo sapiens, UniProt P08183); assay: Reversal of human ABCB1-mediated multidrug resistance in HEK293/MDR19 cells assessed as fold change in colchicine IC50 at 3 uM after 72 hrs by CCK8 relative to colchicine IC50; format: cell-based
T2 sequence (P08183 whole entry): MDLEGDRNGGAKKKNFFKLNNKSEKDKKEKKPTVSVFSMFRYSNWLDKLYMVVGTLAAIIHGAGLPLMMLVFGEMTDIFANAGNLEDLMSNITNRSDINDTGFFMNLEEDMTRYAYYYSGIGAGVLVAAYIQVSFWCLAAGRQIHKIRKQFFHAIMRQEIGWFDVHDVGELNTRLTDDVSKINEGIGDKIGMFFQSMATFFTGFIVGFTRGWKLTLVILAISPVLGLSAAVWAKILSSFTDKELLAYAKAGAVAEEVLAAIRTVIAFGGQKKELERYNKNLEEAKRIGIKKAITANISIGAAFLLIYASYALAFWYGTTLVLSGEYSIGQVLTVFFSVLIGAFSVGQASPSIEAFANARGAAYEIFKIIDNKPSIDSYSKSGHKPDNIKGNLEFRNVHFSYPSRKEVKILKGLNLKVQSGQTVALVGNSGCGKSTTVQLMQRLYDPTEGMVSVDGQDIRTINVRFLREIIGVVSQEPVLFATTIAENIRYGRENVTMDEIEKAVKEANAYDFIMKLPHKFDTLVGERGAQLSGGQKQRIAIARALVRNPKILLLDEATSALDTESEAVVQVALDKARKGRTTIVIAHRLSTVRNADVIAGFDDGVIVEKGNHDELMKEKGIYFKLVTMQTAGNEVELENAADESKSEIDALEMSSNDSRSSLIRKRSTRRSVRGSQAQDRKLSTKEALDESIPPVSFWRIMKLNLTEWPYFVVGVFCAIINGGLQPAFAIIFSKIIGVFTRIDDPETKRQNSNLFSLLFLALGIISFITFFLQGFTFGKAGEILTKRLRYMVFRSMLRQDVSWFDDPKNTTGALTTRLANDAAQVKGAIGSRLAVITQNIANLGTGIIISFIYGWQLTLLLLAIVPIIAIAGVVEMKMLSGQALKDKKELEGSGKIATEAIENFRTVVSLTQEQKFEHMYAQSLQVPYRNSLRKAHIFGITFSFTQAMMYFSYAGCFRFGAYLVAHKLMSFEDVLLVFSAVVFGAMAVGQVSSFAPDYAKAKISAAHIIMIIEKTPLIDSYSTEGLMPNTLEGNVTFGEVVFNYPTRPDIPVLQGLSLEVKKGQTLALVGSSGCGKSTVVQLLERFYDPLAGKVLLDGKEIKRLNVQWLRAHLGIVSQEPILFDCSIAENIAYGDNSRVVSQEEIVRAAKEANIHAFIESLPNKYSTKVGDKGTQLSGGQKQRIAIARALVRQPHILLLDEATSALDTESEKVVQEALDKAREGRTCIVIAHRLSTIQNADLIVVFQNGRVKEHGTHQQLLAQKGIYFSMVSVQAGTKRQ
Procedure, shortened: (§2)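 Cells were seeded at 5000/well for 24 h, then given colchicine, etoposide, mitoxantrone or topotecan ± non-toxic modulator (0.5–3.0 μM) for 72 h, with DMSO up to 0.5%. IC50 came from fitted curves (mean ± SD, three experiments). Fold-reversal = IC50 without modulator ÷ IC50 with modulator.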

HEK293 [3] = assay: Effect on topotecan-induced cytotoxicity against HEK293 cells assessed as fold change in topotecan IC50 at 1 uM after 72 hrs by CCK8 assay relative to topotecan IC50; format: cell-based; settings: human, hek293, 72 h
Procedure, shortened: (§3)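 Reversal assay in parental pcDNA-HEK293 and transfected HEK293 lines (ABCB1 for colchicine, ABCC1 for etoposide, ABCG2 for mitoxantrone/topotecan). Substrate drug series was given with or without nontoxic modulator (0.5, 1.0, 2.0 or 3.0 μM) for 72 h, with a CCK-8 read-out. Fold-reversal is substrate IC50 without modulator divided by IC50 with modulator. Three independent experiments.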

S1-M1-80 = assay: Induction of apoptosis in human S1-M1-80 cells harboring ABCG2 (unknown origin) assessed as viable cells at 10 uM incubated for 48 hrs by annexin V/propidium iodide staining based flow cytometry (reference value: 93.9%); format: functional; settings: S1-M1-80, 48 h, read-out: Activity
S1 [4] = assay: Induction of apoptosis in human S1 cells assessed as necrotic cells at 10 uM incubated for 48 hrs in presence of topotecan by annexin V/propidium iodide staining based flow cytometry (reference value: 0.2%); format: functional
Procedure, shortened: (§4)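 S1 cells were exposed for 48 h to DMSO, 10 μM compound, 5 μM topotecan, or 5 μM topotecan plus 10 μM compound. They were then stained with 1.25 μg/mL annexin V–FITC and 0.1 mg/mL PI for 15 min at room temperature. 10000 cells per sample were analysed by flow cytometry; three independent experiments.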

HEK293 [5] = assay: Effect on mitoxantrone-induced cytotoxicity against HEK293 cells assessed as fold change in mitoxantrone IC50 at 2 uM after 72 hrs by CCK8 assay relative to mitoxantrone IC50; format: cell-based; settings: human, hek293, 72 h; procedure, shortened: as §3
[6] = biological target: T1, Broad substrate specificity ATP-binding cassette transporter ABCG2; assay: Reversal of ABCG2 (unknown origin)-mediated multidrug resistance in human S1-M1-80 cells assessed as fold-change in mitoxantrone IC50 at 1 uM after 72 hrs by MTT assay relative to mitoxantrone IC50; format: cell-based; settings: s1-m1-80, 72 h
Procedure, shortened: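 MTT readout in S1-M1-80 colon cancer cells (mitoxantrone-selected, held in 80 μM mitoxantrone, then drug-free 7 days before assay). Cells were seeded at 5000/well for 24 h, then given increasing mitoxantrone or topotecan with DMSO or non-toxic modulator for 72 h at 37 °C. IC50 came from fitted dose-response curves (at least three independent experiments). Fold-reversal = IC50 without modulator ÷ IC50 with modulator.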

S1 [7] = assay: Induction of apoptosis in human S1 cells assessed as necrotic cells at 10 uM incubated for 48 hrs by annexin V/propidium iodide staining based flow cytometry (reference value: 0.2%); format: functional; procedure, shortened: as §4
[8] = biological target: T1, Broad substrate specificity ATP-binding cassette transporter ABCG2; assay: Reversal of human ABCG2-mediated multidrug resistance in HEK293/R482 cells assessed as fold-change in topotecan IC50 at 2 uM after 72 hrs by CCK8 relative to topotecan IC50; format: cell-based; procedure, shortened: as §2
S1 [9] = assay: Induction of apoptosis in human S1 cells assessed as late apoptotic cells at 10 uM incubated for 48 hrs in presence of topotecan by annexin V/propidium iodide staining based flow cytometry (reference value: 3.6%); format: functional; procedure, shortened: as §4
[10] = biological target: T1, Broad substrate specificity ATP-binding cassette transporter ABCG2; assay: Reversal of human ABCG2-mediated multidrug resistance in HEK293/R482 cells assessed as fold change in mitoxantrone IC50 at 0.5 uM after 72 hrs by CCK8 assay relative to mitoxantrone IC50; format: cell-based; procedure, shortened: as §2
[11] = biological target: T2, ATP-dependent translocase ABCB1; assay: Reversal of human ABCB1-mediated multidrug resistance in HEK293/MDR19 cells assessed as fold change in colchicine IC50 at 1 uM after 72 hrs by CCK8 relative to colchicine IC50; format: cell-based; procedure, shortened: as §2
[12] = biological target: T1, Broad substrate specificity ATP-binding cassette transporter ABCG2; assay: Reversal of ABCG2 (unknown origin)-mediated multidrug resistance in human H460-MX20 cells assessed as fold change in mitoxantrone IC50 at 3 uM after 72 hrs by MTT assay relative to mitoxantrone IC50; format: cell-based; procedure, shortened: as §1
NCI-H460 = assay: Effect on mitoxantrone-induced cytotoxicity against human H460 cells assessed as fold change in mitoxantrone IC50 at 0.5 uM after 72 hrs by MTT assay relative to mitoxantrone IC50; format: functional
Procedure, shortened: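 Parental S1 colon and H460 lung cancer cells were exposed for 72 h to a mitoxantrone or topotecan concentration series, with or without modulator at 0.5–3.0 μM, and read by MTT. Fold-reversal is IC50 without modulator divided by IC50 with modulator, taken from dose-response curves of three independent experiments.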

- fold change (FC) [2]: 0.9
- fold change (FC) [8]: 4.6
- fold change (FC) [11]: 0.8
Compound: C=CC(C)(C)c1cc(/C=C/C(=O)c2ccc(O)cc2)c(OC)cc1O [LICOAGROCHACONE A]
- fold change (FC) [1]: 2.6
- fold change (FC) (HEK293 [3]): 1
- viability at 10 µM (S1-M1-80): 94.4%
- Activity (S1 [4]): 3%
- fold change (FC) (HEK293 [5]): 1
- fold change (FC) [6]: 10.8
- Activity (S1 [7]): 0.2%
- Activity (S1 [9]): 22.5%
- fold change (FC) [10]: 2.7
- fold change (FC) [12]: 16.6
- fold change (FC) (NCI-H460): 0.8
